SR-BI uptake up = activators of SR-BI mediated DiI-HDL uptake, primary screen, ldlA[mSR-BI] CHO cells, DiI fluorescence. 3 h; 100 = double the neutral-control signal. activation, % at 12.5 µM. actives 0.096% (n = 320,000);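 active = mean replicate activation of at least 60% and every replicate at or above 60%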;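 also: 0% = median plate neutral-control signal and 100% = twice that signal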
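Assay system: CHO ldlA[mSR-BI] cells, LDL receptor-null, SR-BI overexpressing; medium: Ham's F12 with 0.5% BSA, HEPES 25 mM, pH 7.4; also added: DiI-HDL 10 µg/mL; timing: 3 h uptake period with compound, 37 °C; signal: DiI fluorescence, bottom read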
MITF TRPM1 HTS = activators of MITF-driven TRPM1 promoter reporter, primary screen, cell-based, SK-MEL-5, luciferase, single point; SK-MEL-5 TRPM1-promoter luciferase, 24 h; % of positive control, neutral wells = 0; activation, % at 12.5 µM; actives 0.75% (n = 300,000);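 active = mean activation of at least 80% with every replicate also reaching 80%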;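 also: 0% = neutral control wells and 100% = parthenolide positive control wells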
SR-BI HDL uptake = inhibitors of SR-BI mediated HDL lipid uptake, primary screen, ldlA[mSR-BI] cells, fluorescence, single point | actives 0.96% (n = 320,000) | Scavenger receptor class B member 1 (Mus musculus), Q61009 | ldlA[mSR-BI] CHO cells, DiI-HDL uptake fluorescence, 3 h | inhibition, % at 12.5 µM;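 active = mean replicate inhibition of at least 70% and a set share of replicates each scoring 70 or more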;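 also: 0% = median of neutral control wells and 100% = median of positive control wells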
Target sequence (Q61009 whole entry, looked up): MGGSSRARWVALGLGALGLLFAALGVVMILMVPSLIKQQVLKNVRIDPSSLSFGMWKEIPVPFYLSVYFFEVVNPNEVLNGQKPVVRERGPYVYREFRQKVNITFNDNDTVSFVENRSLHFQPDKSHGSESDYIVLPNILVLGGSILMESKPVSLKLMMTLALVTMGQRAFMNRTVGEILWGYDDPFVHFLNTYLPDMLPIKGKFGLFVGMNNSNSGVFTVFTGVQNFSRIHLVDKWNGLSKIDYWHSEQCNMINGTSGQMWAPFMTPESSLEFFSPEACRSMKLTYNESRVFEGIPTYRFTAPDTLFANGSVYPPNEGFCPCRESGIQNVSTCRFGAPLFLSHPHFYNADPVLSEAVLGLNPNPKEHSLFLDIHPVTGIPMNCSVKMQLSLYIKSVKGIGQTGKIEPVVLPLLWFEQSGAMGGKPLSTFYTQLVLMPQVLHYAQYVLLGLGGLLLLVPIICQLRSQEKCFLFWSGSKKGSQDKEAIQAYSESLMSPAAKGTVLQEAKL
HSF1 activator = HSF-1 activators, primary screen, NIH3T3-HGL cells, MG132 stress, luminescence, single point | NIH3T3-HGL HSF-1 luciferase reporter, 8 h; 100% = twice DMSO control signal | activation, % at 9 µM | actives 1.7% (n = 300,000) | AID 504408, 2011;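 active = mean replicate activation of at least 50% with a set share of replicates each reaching 50%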;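 also: 0% = median of the neutral control wells and 100% = twice that signal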
Wnt bcat act = Wnt/beta-catenin pathway activators, primary screen, cell-based, plate reader, single point | Wnt/beta-catenin reporter cell assay, activator | AID 743398, 2014 | actives 1.2% (n = 300,000) | activation, % at 9.35 µM; in the data active = activation above about 30%, passing the limit was not always enough;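 also: 0% = neutral control wells and 100% = positive control wells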
Active calls of the source: *. Hits are enriched below; roughly 3.6% of the tested compounds scored in any of these assays.

How did CCn1c(C)nc2cc(C(=O)N/N=C/c3ccccc3C)ccc21 do in these assays?
SR-BI uptake up: -57; MITF TRPM1 HTS: 31; SR-BI HDL uptake: 57; HSF1 activator: 30; Wnt bcat act: 5

Results for Cc1ccc2c(Cl)c(C(=O)NCCc3ccccc3)sc2c1 ?
SR-BI uptake up: -13; MITF TRPM1 HTS: 106*; SR-BI HDL uptake: 13; HSF1 activator: 77*

How did Nc1ccccc1Nc1ccc([N+](=O)[O-])cc1[N+](=O)[O-] do in these assays?
SR-BI uptake up: 15; MITF TRPM1 HTS: 4; SR-BI HDL uptake: -15; HSF1 activator: 60*; Wnt bcat act: -5

Results for COC(=O)CC#C[C@H](C)[C@@H](NS(=O)(=O)c1ccc(C)cc1)C1CCCCC1 ?
Wnt bcat act: -1

What do the screens show for `Cc1ccc(OCC(=O)Nc2ccccc2F)cc1C`?
SR-BI uptake up: 46; MITF TRPM1 HTS: 107*; SR-BI HDL uptake: -46; HSF1 activator: -9; Wnt bcat act: 43*

How did Cc1[nH]c2ccccc2c1CC(=O)Nc1ccc(Oc2cccnc2)cc1 do in these assays?
Wnt bcat act: 1

What do the screens show for `COc1cc2c(cc1NC(=O)C1CCCO1)oc1ccccc12` (stereo not given)?
SR-BI uptake up: -76; MITF TRPM1 HTS: 33; SR-BI HDL uptake: 76*; HSF1 activator: 3; Wnt bcat act: -4

Results for O=C(/C=C(\Nc1cccc(OC(F)F)c1)c1ccccc1)c1ccccc1 ?
Wnt bcat act: 29

Results for CCCc1cnc(N2CCN(C(=S)NC)CC2)nc1 ?
SR-BI uptake up: -1; SR-BI HDL uptake: 1; HSF1 activator: 13; Wnt bcat act: 40*

What do the screens show for `COc1cccc(OCc2ccc(Cl)cc2)c1C#N`?
HSF1 activator: 61*; Wnt bcat act: 14

How did O=[N+]([O-])c1ccc(O)c(/C=N/Nc2nc3ccccc3[nH]2)c1 do in these assays?
SR-BI uptake up: -87; MITF TRPM1 HTS: -34; SR-BI HDL uptake: 87*; HSF1 activator: inconclusive; Wnt bcat act: 9

How did C=CCN1C(=O)/C(=C/c2ccc(OC)cc2)S/C1=N/c1nccs1 do in these assays?
SR-BI uptake up: -34; MITF TRPM1 HTS: 18; SR-BI HDL uptake: 34; HSF1 activator: 23; Wnt bcat act: -3

How did COc1cccc(C(=O)c2c(C)c(CCC#N)n3ccccc23)c1OC do in these assays?
SR-BI uptake up: -29; MITF TRPM1 HTS: -1; SR-BI HDL uptake: 29; HSF1 activator: 180*; Wnt bcat act: -2

Results for C/C(=N\OCc1ccc(C#N)cc1)c1ccccc1 ?
SR-BI uptake up: 11; MITF TRPM1 HTS: 88*; SR-BI HDL uptake: -11; HSF1 activator: inconclusive; Wnt bcat act: 0

What do the screens show for `COc1cc(OC)cc(C(=O)Nc2ccc(N3CCN(C(=O)c4cccs4)CC3)cc2)c1`?
SR-BI uptake up: -57; MITF TRPM1 HTS: -11; SR-BI HDL uptake: 58; HSF1 activator: -17; Wnt bcat act: -4

How did O=C(N/N=C/c1sc(N2CCOCC2)nc1-c1ccccc1)c1ccccc1F do in these assays?
HSF1 activator: 10

What do the screens show for `O=C(CCCn1c(=O)c2cccn2c2cccnc21)NCCc1ccc(Cl)cc1`?
SR-BI uptake up: -79; MITF TRPM1 HTS: 15; SR-BI HDL uptake: 79*; HSF1 activator: 25; Wnt bcat act: 0

What do the screens show for `OC12CCCCC1C(c1ccc3c(c1)OCO3)N(Cc1ccccc1F)CC2` (stereo not given)?
SR-BI uptake up: -5; MITF TRPM1 HTS: 3; SR-BI HDL uptake: 5; HSF1 activator: 57*; Wnt bcat act: 6

How did O=C1C=C(Nc2ccccc2O)c2ccccc2C1=O do in these assays?
SR-BI uptake up: 9; MITF TRPM1 HTS: -100; SR-BI HDL uptake: -9; HSF1 activator: 84*; Wnt bcat act: 12

Screening data as filed in PubChem.
